Entries after “also recorded” stand apart in the source; their conditions may differ.
Legend:
HPK1 (MAP4K1) = HPK1 (MAP4K1) (Homo sapiens, UniProt Q92918); assay: IC50 for kinases of potential cross-over; format: biochemical
MARK1 = MARK1 (Homo sapiens, UniProt Q9P0L2); assay: IC50 for kinases of potential cross-over; format: biochemical
RSK2 = RSK2 (Homo sapiens, UniProt P51812); assay: IC50 for kinases of potential cross-over; format: biochemical
LRRK2 = LRRK2 (Homo sapiens, UniProt Q5S007); assay: IC50 for kinases of potential cross-over; format: biochemical
[1] = Metabolic stability in liver microsomes; format: in vitro ADME; details: mouse
[2] = Metabolic stability in liver microsomes; format: in vitro ADME; details: monkey
Method in brief: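 Test compound from 1 mM DMSO solution preincubated 5 min with dog, human, monkey, rat or minipig liver microsomes. NADPH (10 mM) then added. Reactions stopped at 0, 5, 15 and 30 min with 0.05% formic acid in acetonitrile containing loperamide internal standard. Supernatants analysed by LC-MS/MS; n = 1 per microsome species.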

CYP3A4 = CYP3A4 (Homo sapiens, UniProt P08684); assay: Cytochrome P450 phenotyping; format: in vitro ADME; details: recombinant human CYP3A4; with NADPH; 30 minutes; n = 1
Method in brief: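 Recombinant human CYP3A4 was prepared at 100 nM, and a 2 μM dosing solution of test compound in DMSO was added on ice. After prewarming, 8 mM NADPH solution or blank buffer was added for 30 minutes. Acetonitrile with internal standard stopped the reaction. The plate was shaken and centrifuged, and the supernatant was analysed by LC-MS/MS; n = 1.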

[3] = 7-day minipig study: plasma pharmacokinetics; format: in vivo
minipig [4] = assay: 7-day minipig study: dermal tolerability; format: in vivo; details: 2% solution applied to the skin for 7 consecutive days
Method in brief: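 Each minipig (1 male, 1 female) received topical test compound and matching placebo formulations once daily on designated skin areas. Animals were checked daily for clinical signs. Application sites were scored for dermal irritation by a modified Draize procedure.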

minipig [5] = assay: 28-day minipig repeat exposure study: toxicology; format: in vivo; details: topical solution daily for 28 days, 0, 40, 80 and 160 mg/day
Method in brief: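 GLP repeat-dose dermal study in minipigs. Topical solution given daily for 28 days at 0, 40, 80 and 160 mg/day. Left on skin 20–22 h each day, then the site was wiped clean with a moist towel. Dermal tolerability and toxicokinetics assessed.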

[6] = male, plasma, topical, 160 mg/day

MARK1, sequence (Q9P0L2 whole entry): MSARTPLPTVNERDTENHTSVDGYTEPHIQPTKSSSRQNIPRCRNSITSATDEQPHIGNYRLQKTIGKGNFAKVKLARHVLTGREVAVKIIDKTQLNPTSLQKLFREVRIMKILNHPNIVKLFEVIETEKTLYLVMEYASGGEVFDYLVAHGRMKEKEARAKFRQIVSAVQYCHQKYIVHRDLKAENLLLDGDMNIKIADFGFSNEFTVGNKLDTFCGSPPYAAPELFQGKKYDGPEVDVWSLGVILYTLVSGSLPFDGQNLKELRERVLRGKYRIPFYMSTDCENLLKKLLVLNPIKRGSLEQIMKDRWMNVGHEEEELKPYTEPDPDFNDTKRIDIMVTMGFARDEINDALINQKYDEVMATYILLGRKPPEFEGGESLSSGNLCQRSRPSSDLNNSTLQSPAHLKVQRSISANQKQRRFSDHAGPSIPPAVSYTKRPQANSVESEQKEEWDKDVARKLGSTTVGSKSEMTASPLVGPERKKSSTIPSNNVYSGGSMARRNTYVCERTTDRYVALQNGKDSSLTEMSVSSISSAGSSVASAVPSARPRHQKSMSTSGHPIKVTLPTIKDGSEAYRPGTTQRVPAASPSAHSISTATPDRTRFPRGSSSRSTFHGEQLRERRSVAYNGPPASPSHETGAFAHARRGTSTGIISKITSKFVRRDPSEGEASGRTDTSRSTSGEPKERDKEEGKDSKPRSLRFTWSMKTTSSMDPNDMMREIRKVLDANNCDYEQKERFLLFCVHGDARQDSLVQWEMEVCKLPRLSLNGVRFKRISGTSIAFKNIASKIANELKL
LRRK2, sequence (Q5S007 whole entry): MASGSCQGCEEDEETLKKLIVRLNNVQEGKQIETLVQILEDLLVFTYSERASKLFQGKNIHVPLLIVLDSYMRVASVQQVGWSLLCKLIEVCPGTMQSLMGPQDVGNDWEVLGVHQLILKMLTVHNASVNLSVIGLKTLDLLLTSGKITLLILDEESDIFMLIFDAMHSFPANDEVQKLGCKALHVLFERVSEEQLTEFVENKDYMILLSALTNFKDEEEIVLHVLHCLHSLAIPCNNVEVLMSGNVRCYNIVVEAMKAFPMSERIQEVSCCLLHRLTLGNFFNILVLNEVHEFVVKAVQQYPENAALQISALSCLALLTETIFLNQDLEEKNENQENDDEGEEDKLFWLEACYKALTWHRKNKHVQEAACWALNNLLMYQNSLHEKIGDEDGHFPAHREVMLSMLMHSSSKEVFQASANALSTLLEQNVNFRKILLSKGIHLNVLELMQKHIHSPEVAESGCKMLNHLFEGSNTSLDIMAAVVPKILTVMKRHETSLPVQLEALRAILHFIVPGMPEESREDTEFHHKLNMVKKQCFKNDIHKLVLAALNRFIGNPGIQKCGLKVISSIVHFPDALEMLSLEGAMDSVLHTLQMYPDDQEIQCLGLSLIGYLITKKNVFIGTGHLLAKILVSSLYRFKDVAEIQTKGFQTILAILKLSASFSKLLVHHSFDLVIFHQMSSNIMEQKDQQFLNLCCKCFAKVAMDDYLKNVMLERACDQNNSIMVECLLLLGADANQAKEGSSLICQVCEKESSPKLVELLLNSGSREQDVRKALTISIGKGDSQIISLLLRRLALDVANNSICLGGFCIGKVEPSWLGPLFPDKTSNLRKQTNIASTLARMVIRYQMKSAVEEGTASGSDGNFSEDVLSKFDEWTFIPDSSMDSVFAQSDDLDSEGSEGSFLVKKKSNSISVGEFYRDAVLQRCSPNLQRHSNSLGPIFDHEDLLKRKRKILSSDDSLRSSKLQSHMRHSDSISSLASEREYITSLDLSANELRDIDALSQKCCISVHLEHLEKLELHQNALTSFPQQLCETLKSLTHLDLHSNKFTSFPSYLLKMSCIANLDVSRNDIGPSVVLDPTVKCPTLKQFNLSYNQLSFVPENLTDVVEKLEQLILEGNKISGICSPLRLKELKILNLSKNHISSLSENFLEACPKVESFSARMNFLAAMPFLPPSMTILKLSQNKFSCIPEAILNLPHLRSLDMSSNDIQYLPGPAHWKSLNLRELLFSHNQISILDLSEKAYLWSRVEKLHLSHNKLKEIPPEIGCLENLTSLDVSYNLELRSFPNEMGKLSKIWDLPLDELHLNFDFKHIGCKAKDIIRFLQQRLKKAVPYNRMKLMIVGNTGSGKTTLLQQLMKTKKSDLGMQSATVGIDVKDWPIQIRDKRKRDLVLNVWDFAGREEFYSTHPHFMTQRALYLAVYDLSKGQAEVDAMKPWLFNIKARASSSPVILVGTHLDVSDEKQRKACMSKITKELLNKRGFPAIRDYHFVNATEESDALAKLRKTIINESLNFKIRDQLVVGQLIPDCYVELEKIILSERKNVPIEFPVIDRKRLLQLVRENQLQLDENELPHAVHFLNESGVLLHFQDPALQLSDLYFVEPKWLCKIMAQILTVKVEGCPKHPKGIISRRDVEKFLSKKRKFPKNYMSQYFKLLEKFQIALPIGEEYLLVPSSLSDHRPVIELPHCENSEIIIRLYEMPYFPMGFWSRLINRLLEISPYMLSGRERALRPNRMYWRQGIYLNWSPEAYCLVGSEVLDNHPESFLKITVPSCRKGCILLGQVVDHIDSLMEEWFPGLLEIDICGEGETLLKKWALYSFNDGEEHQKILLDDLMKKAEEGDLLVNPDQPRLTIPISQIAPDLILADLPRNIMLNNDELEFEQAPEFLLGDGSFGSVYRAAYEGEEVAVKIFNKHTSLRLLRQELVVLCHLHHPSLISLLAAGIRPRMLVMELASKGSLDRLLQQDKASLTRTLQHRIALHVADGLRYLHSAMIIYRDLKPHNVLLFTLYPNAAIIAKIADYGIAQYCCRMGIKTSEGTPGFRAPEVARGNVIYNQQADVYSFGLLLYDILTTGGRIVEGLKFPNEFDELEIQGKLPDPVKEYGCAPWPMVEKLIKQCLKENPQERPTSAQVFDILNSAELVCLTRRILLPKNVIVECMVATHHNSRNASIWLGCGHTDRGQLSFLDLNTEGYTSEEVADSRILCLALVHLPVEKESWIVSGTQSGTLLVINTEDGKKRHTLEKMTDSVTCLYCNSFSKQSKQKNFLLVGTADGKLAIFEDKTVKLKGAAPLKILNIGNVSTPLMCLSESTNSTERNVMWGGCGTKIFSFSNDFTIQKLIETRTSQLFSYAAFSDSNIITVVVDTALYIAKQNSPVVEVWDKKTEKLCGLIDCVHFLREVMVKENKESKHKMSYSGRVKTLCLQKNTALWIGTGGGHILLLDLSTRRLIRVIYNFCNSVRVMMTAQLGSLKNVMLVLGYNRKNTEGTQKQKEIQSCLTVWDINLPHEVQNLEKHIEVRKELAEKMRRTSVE
CYP3A4, sequence (P08684 whole entry): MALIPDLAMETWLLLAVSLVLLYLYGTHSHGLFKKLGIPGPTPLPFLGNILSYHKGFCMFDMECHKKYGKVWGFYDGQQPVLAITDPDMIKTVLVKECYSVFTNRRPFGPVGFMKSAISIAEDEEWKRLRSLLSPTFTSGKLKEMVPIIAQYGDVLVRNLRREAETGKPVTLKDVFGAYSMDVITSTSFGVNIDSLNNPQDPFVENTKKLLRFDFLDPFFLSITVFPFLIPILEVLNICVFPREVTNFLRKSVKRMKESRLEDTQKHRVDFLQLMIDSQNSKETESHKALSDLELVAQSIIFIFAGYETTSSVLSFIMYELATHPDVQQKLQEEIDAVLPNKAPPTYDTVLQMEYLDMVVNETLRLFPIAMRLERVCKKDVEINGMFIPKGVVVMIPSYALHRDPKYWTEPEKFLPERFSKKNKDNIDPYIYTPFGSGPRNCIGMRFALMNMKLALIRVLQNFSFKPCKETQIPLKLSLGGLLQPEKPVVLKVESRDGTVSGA
RSK2, sequence (P51812 whole entry): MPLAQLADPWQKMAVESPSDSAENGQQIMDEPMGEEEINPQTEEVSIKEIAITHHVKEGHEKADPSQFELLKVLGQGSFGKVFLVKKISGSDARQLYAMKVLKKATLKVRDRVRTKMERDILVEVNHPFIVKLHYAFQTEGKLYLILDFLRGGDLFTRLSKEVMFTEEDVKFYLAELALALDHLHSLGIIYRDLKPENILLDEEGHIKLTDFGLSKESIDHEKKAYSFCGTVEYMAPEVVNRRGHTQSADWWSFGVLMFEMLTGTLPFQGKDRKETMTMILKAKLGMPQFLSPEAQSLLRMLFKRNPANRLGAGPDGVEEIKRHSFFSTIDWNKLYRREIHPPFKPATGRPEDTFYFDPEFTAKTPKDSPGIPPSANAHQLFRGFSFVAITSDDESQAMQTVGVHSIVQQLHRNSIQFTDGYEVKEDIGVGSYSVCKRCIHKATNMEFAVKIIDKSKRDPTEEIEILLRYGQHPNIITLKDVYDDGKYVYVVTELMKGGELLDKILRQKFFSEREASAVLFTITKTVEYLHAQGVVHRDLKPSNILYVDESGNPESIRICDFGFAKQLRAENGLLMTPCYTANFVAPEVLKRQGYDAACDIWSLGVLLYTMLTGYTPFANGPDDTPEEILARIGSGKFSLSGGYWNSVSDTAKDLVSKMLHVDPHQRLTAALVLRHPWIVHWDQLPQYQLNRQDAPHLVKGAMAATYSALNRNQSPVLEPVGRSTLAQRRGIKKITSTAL

Question: What does the source list for `CCOC(=O)c1cnc2[nH]ccc2c1N[C@@H]1CCCN(C(=O)CC#N)C1` [ATI-1777, ethyl (R)-4-((1-(2-cyanoacetyl)piperidin-3-yl)amino)-1H-pyrrolo[2,3-b]pyridine-5-carboxylate]?
Answer: IC50 (HPK1 (MAP4K1)): 0.285 µM; Fold Selectivity (HPK1 (MAP4K1); HPK1 (MAP4K1) vs Jak1 (= 1)): 190 fold; IC50 (MARK1): 1.25 µM; Fold Selectivity (MARK1; MARK1 vs Jak1 (= 1)): 833 fold; IC50 (RSK2): 1.05 µM; Fold Selectivity (RSK2; RSK2 vs Jak1 (= 1)): 700 fold; IC50 (LRRK2): 0.048 µM; Fold Selectivity (LRRK2; LRRK2 vs Jak1 (= 1)): 32 fold; CLint scaled [1]: 3280 mL/min/kg; half-life [1]: 1.66 min; CLint scaled [2]: 939 mL/min/kg; microsomal CLint [2]: 264 µL/min/mg; half-life ([2]; T1/2, Study 1, n = 1): 2.16 min; half-life ([2]; T1/2, Study 2, n = 1): 5 min; Percentage Remaining (CYP3A4): 0.56%; systemic exposure ([3]; 2% solution, 7 consecutive days, LLOQ = 0.5 ng/ml, at most time points): unquantifiable; concentration at 0 h [3, 6]: 0 ng/mL; concentration at 1 h [3, 6]: 0 ng/mL; concentration at 2 h [3, 6]: 0.387 ng/mL; concentration at 4 h [3, 6]: 0.221 ng/mL; concentration at 8 h [3, 6]: 0.391 ng/mL; concentration at 12 h [3, 6]: 0 ng/mL; concentration at 24 h [3, 6]: 0 ng/mL; clinical observations and clinical pathology parameters (minipig [4]): no adverse clinical observations or changes in clinical pathology parameters; ATI-1777–related effects / adverse effects (minipig [5]): No ATI-1777–related effects were noted at any dose; also recorded: did not present any adverse effects
